Several values for one entry are separate records, joined by “and”; a condition that tells them apart may be missing. Equal entries are not always repeated.
Tests used:
[1] = tested on: P388; assay: Compound was tested in vivo for the antitumor activity against P388 lymphocytic leukemia at dose level of 60 mg/kg; assay type: functional, Mus musculus
[2] = tested on: P388; assay: Compound was tested in vivo for its antitumor activity against P388 lymphocytic leukemia at dose level of 60 mg/kg; assay type: functional, Mus musculus
[3] = tested on: P388; assay: Compound was tested for the antitumor activity against P388 lymphocytic leukemia at dose level of 240 mg/kg; 6/6; assay type: functional, Mus musculus
[4] = tested on: P388; assay: Compound was tested for the antitumor activity against P388 lymphocytic leukemia at dose level of 60 mg/kg; 6/6; assay type: functional, Mus musculus
[5] = tested on: P388; assay: Compound was tested in vivo for its antitumor activity against P388 lymphocytic leukemia at dose level of 240 mg/kg; assay type: functional, Mus musculus
[6] = tested on: P388; assay: Compound was tested in vivo for the antitumor activity against P388 lymphocytic leukemia at dose level of 120 mg/kg; assay type: functional, Mus musculus
[7] = tested on: P388; assay: Compound was tested in vivo for the antitumor activity against P388 lymphocytic leukemia at dose level of 240 mg/kg; assay type: functional, Mus musculus
[8] = tested on: P388; assay: Compound was tested in vivo for its antitumor activity against P388 lymphocytic leukemia at dose level of 120 mg/kg; assay type: functional, Mus musculus
[9] = tested on: P388; assay: Compound was tested for the antitumor activity against P388 lymphocytic leukemia at dose level of 120 mg/kg; 6/6; assay type: functional, Mus musculus
[10] = tested on: P388; assay: Compound was tested for the antitumor activity against P388 lymphocytic leukemia at dose level of 120 mg/kg; assay type: functional, Mus musculus
[11] = tested on: P388; assay: Compound was tested for the antitumor activity against P388 lymphocytic leukemia at dose level of 240 mg/kg; assay type: functional, Mus musculus
[12] = tested on: P388; assay: Compound was tested for the antitumor activity against P388 lymphocytic leukemia at dose level of 60 mg/kg; assay type: functional, Mus musculus
[13] = tested on: M5076; assay: Compound was tested in vivo for the antitumor activity against solid tumor models at dose level of 800 mg/kg (M5076 assay); assay type: functional, Homo sapiens
[14] = tested on: M5076; assay: Compound was tested for the antitumor activity against solid tumor models at dose level of 800 mg/kg (M5076 assay); assay type: functional
[15] = tested on: Homo sapiens; assay: Compound was tested in vivo for the antitumor activity against solid tumor models at dose level of 800 mg/kg (MX-1 assay); assay type: functional
[16] = Compound was tested in vivo for the antitumor activity against solid tumor models at dose level of 400 mg/kg (LOX assay); assay type: functional, Homo sapiens
[17] = Compound was tested for the antitumor activity against solid tumor models at dose level of 400 mg/kg (LOX assay); assay type: functional, Homo sapiens
[18] = tested on: Homo sapiens; assay: Compound was tested for the antitumor activity against solid tumor models at t dose level of 800 mg/kg (MX-1 assay); assay type: functional
[19] = Pseudo-first order rate constant for the reaction with 4-(p-Nitrobenzyl)pyridine
In short: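 Alkylating ability was measured against 4-(p-nitrobenzyl)pyridine (NBP), with 0.2 µmol alkylating agent and 240 µmol NBP as starting amounts. At timed points the mixture was diluted with acetone, mixed 3 s, and read at once at 570 nm. The blank was NBP, water, absolute ethanol, base solution and acetone. k' = slope of E570 vs time. Competing hydrolysis was assumed minor and neglected in the initial phase.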

[20] = tested on: P388; assay: Compound was tested in vivo for the antitumor activity against P388 lymphocytic leukemia at dose level of 40 mg/kg; assay type: functional, Mus musculus
[21] = tested on: P388; assay: Compound was tested for the antitumor activity against P388 lymphocytic leukemia at dose level of 40 mg/kg; 6/6; assay type: functional, Mus musculus
[22] = tested on: P388; assay: Compound was tested in vivo for its antitumor activity against P388 lymphocytic leukemia at dose level of 240 mg/kg; Toxic dose; assay type: functional, organism-based; set-up: dose 240 mg/kg; conditions: Mus musculus
[23] = tested on: P388; assay: Compound was tested in vivo for its antitumor activity against P388 lymphocytic leukemia at dose level of 40 mg/kg; assay type: functional, Mus musculus
[24] = tested on: P388; assay: Compound was tested in vivo for the antitumor activity against P388 lymphocytic leukemia at dose level of 20 mg/kg; assay type: functional, Mus musculus
[25] = tested on: P388; assay: Compound was tested in vivo for its antitumor activity against P388 lymphocytic leukemia at dose level of 120 mg/kg; Toxic dose; assay type: functional, organism-based; set-up: dose 120 mg/kg; conditions: Mus musculus
[26] = tested on: P388; assay: Compound was tested in vivo for its antitumor activity against P388 lymphocytic leukemia at dose level of 20 mg/kg; assay type: functional, Mus musculus
[27] = tested on: P388; assay: Compound was tested for the antitumor activity against P388 lymphocytic leukemia at dose level of 20 mg/kg; assay type: functional, Mus musculus
[28] = tested on: P388; assay: Compound was tested for the antitumor activity against P388 lymphocytic leukemia at dose level of 40 mg/kg; assay type: functional, Mus musculus
[29] = tested on: P388; assay: Compound was tested for the antitumor activity against P388 lymphocytic leukemia at dose level of 20 mg/kg; 6/6; assay type: functional, Mus musculus
[30] = tested on: P388; assay: Compound was tested in vivo for the antitumor activity against P388 lymphocytic leukemia at dose level of 15 mg/kg; assay type: functional, Mus musculus
[31] = tested on: P388; assay: Compound was tested for the antitumor activity against P388 lymphocytic leukemia at dose level of 30 mg/kg; 6/6; assay type: functional, Mus musculus
[32] = tested on: P388; assay: Compound was tested in vivo for its antitumor activity against P388 lymphocytic leukemia at dose level of 30 mg/kg; assay type: functional, Mus musculus
[33] = tested on: P388; assay: Compound was tested in vivo for the antitumor activity against P388 lymphocytic leukemia at dose level of 30 mg/kg; assay type: functional, Mus musculus
[34] = tested on: P388; assay: Compound was tested in vivo for its antitumor activity against P388 lymphocytic leukemia and at dose level of 120 mg/kg; Toxic dose; assay type: functional, organism-based; set-up: dose 120 mg/kg; conditions: Mus musculus
[35] = tested on: P388; assay: Compound was tested in vivo for its antitumor activity against P388 lymphocytic leukemia at dose level of 15 mg/kg; assay type: functional, Mus musculus
[36] = tested on: P388; assay: Compound was tested for the antitumor activity against P388 lymphocytic leukemia at dose level of 120 mg/kg; 5/6; assay type: functional, Mus musculus
[37] = tested on: P388; assay: Compound was tested for the antitumor activity against P388 lymphocytic leukemia at dose level of 15 mg/kg; assay type: functional, Mus musculus
[38] = tested on: P388; assay: Compound was tested for the antitumor activity against P388 lymphocytic leukemia at dose level of 30 mg/kg; assay type: functional, Mus musculus
[39] = tested on: P388; assay: Compound was tested for the antitumor activity against P388 lymphocytic leukemia at dose level of 15 mg/kg; 6/6; assay type: functional, Mus musculus
[40] = tested on: P388; assay: Compound was tested for the antitumor activity against P388 lymphocytic leukemia at dose level of 240 mg/kg; 0/6; assay type: functional, Mus musculus
[41] = tested on: M5076; assay: Compound was tested in vivo for the antitumor activity against solid tumor models at dose level of 50 mg/kg (M5076 assay); assay type: functional
[42] = tested on: M5076; assay: Compound was tested for the antitumor activity against solid tumor models at dose level of 50 mg/kg (M5076 assay); assay type: functional
[43] = tested on: Homo sapiens; assay: Compound was tested in vivo for the antitumor activity against solid tumor models at dose level of 200 mg/kg (MX-1 assay); assay type: functional
[44] = tested on: Homo sapiens; assay: Compound was tested for the antitumor activity against solid tumor models at t dose level of 200 mg/kg (MX-1 assay); assay type: functional
[45] = Compound was tested in vivo for the antitumor activity against solid tumor models at dose level of 100 mg/kg (LOX assay); assay type: functional, Homo sapiens
[46] = Compound was tested for the antitumor activity against solid tumor models at dose level of 100 mg/kg (LOX assay); assay type: functional, Homo sapiens

Row | K' [19] | Compound | T/C [1] | KE [2] | TDS [3] | TDS [4] | KE [5] | T/C [6] | T/C [7] | KE [8] | TDS [9] | Weight difference [10] | Weight difference [11] | Weight difference [12] | KE [22] | other results
1 | 0.00321 abs/time | CC(C)NC(=O)OCc1c(-c2ccccc2)c(-c2ccccc2)n(C)c1COC(=O)NC(C)C | 142% | 0.59 | 6 | 6 | 3.74 | 160% | 181% | 2.06 | 6 | 1.5 g | -2.4 g | -1.1 g | – | T/C [13]: 178%; Weight difference [14]: -2.8 g; T/C [15]: 0%; T/C [16]: 301%; Weight difference [17]: -3.3 g; Weight difference [18]: -5.3 g
2 | 0.00669 abs/time | CC(C)NC(=O)OCc1c(-c2ccccc2)c(-c2ccccc2)c(COC(=O)NC(C)C)n1C | 107% | -1.44 | – | – | -1.51 | 98% | 101% | -1.56 | – | -0.2 g | -1.7 g | 0 g | – | TDS ratio [10]: 6; TDS ratio [11]: 6; TDS ratio [12]: 6
3 | 0.00498 abs/time | CC(C)NC(=O)OCc1c(COC(=O)NC(C)C)c(-c2ccccc2)n(C)c1-c1ccccc1 | 209% | 6.43 | 6 | 6 | – | 94% | – | – | 6 | -4.4 g | -5.5 g | -2.2 g | Toxic | T/C [20]: 168%; TDS [21]: 6; KE [23]: 2.85; T/C [24]: 137% and 205%; KE [25]: Toxic; KE [26]: 0.08; Weight difference [27]: -0.1 g; Weight difference [28]: -1.6 g; TDS [29]: 6
4 | 0.00112 abs/time | CC(C)NC(=O)OCc1c(-c2ccccc2)c(COC(=O)NC(C)C)n(C)c1-c1ccccc1 | 180% | 3.89 | – | 6 | – | – | – | – | – | -4.5 g | – | -3.8 g | Toxic | T/C [30]: 134%; TDS [31]: 6; KE [32]: 0.88; T/C [33]: 150%; KE [34]: Toxic; KE [35]: -0.19; TDS [36]: 5; Weight difference [37]: -3.7 g; Weight difference [38]: -5.3 g; TDS [39]: 6; TDS [40]: 0; T/C [41]: 139%; Weight difference [42]: -2.5 g; T/C [43]: -3%; Weight difference [44]: -7.2 g; T/C [45]: 180%; Weight difference [46]: -3.5 g

Reference: ChEMBL document CHEMBL1123467, “Comparison of the chemical reactivities and antineoplastic activities of alpha,beta-, alpha,beta'-, beta,beta'-, and alpha,alpha'-bis[[[(2-propylamino)carbonyl]oxy]methyl]-substituted pyrroles” (1986)
